Measurements reported in ChEMBL document CHEMBL1127740, “The discovery of capsazepine, the first competitive antagonist of the sensory neuron excitants capsaicin and resiniferatoxin” (J Med Chem, 1994).

How the values were obtained:
Rattus norvegicus [1] = species: Rattus norvegicus; experiment: In vitro agonist activity against [Ca2+] uptake in neonatal rat cultured spinal sensory neurons; assay type: functional
Method in brief: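 Neonatal rat dorsal root ganglia were dissociated with collagenase then trypsin and cultured with 10% horse serum, 1 μg/mL NGF and 48 h of 10^-4 M cytosine arabinoside. Assays used 3–7-day cultures washed in Ca-free HEPES-buffered BSS (pH 7.4). Compound with 10 μCi/mL 45Ca2+ and 1% DMSO was applied for 10 min at room temperature; SDS extract was scintillation counted. Medium-only background; EC50 from ≥6 replicates/concentration.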

Rattus norvegicus [2] = species: Rattus norvegicus; experiment: In vitro antagonist activity against [Ca2+] uptake in neonatal rat cultured spinal sensory neurons; assay type: functional
Method in brief: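 Cultured neonatal rat DRG neurons (3–7 days old, non-neuronal cells removed with cytosine arabinoside) were washed in Ca-free HEPES BSS, pH 7.4. 45Ca2+ uptake stimulated by a fixed 0.5 μM agent was measured with test compound in 1% DMSO over 10 min at room temperature. Cells were lysed with SDS and scintillation counted. IC50 is 50% reduction of the evoked response, from ≥6 replicates/concentration.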

Row | EC50 (Rattus norvegicus [1]) | IC50 (Rattus norvegicus [2]) | SMILES
1 | > 100000 nM | > 100000 nM | COc1cc2c(cc1O)CN(/C(S)=N/CCc1ccc(Cl)cc1)C2
2 | 290 nM | – | Oc1cc2c(cc1O)CN(C(=S)NCCc1ccc(Cl)cc1)CC2
3 | > 100000 nM | 420 nM | Oc1cc2c(cc1O)CN(C(=S)NCCc1ccc(Cl)cc1)CCC2 [CAPSAZEPINE]
4 | > 100000 nM | 6990 nM | COc1cc2c(cc1OC)CN(/C(S)=N/CCc1ccc(Cl)cc1)CCC2
5 | 1090 nM | 1230 nM | COc1cc2c(cc1O)CCN(/C(S)=N/CCc1ccc(Cl)cc1)C2
6 | 1230 nM | – | COc1cc2c(cc1O)CN(/C(S)=N/CCc1ccc(Cl)cc1)CC2

The next lines start with the molecule.

Row | SMILES | EC50 (Rattus norvegicus [1]) | IC50 (Rattus norvegicus [2])
7 | CCCCCCCC/N=C(\S)NCc1ccc(O)c(OC)c1 | 60 nM | –
8 | Oc1cc2c(cc1O)CN(C(=S)NCCc1ccc(Cl)cc1)C2 | 550 nM | –
9 | CCCCCCCC/N=C(\S)N1CCc2c(ccc(O)c2O)C1 | > 100000 nM | 3480 nM
10 | COc1cc(C/N=C(\S)NCCc2ccc(Cl)cc2)ccc1O | 60 nM | –
11 | Oc1ccc(CNC(=S)NCCc2ccc(Cl)cc2)cc1O | 100 nM | –
12 | CCCCCCCC/N=C(\S)N1CCc2cc(O)c(O)cc2C1 | 740 nM | –
13 | Oc1ccc2c(c1O)CCN(C(=S)NCCc1ccc(Cl)cc1)C2 | > 100000 nM | 440 nM
